Shown are actives, neighbours in structure and some others; about 3.5% of the full set was active somewhere.
MrgX1 antagonist – blocks BAM8-22 activation of human MrgX1 receptor; Q96LB2; AID 588676; B-score at 10 µM; MRGX1-HEK293 calcium flux, Fluo-4, BAM8-22 antagonism; active compounds read low; 310,000 compounds, 1.3% hits;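 active = calcium-response B-score plate-corrected more than 3 library SD below zero, starting fluorescence within 5 deviations, no agonist response on first addition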;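 note: peak minus trough fluorescence over baseline after final BAM8-22 challenge near maximal dose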
Target sequence (Q96LB2 whole entry, looked up): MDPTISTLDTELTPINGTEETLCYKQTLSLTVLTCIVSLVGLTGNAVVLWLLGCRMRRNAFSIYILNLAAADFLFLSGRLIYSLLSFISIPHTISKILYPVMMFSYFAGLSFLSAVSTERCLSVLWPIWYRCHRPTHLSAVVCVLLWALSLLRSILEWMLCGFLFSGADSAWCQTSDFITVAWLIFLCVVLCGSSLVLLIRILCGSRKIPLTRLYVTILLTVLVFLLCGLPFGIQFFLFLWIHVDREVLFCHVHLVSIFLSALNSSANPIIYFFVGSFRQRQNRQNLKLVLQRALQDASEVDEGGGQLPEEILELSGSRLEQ
RGS4 inh – inhibitors of human RGS4; HEK293 M3R/RGS4 inducible, Fluo-4 calcium flux; active compounds read high; triggered by carbachol at its EC20; B-score at 10 µM; 310,000 compounds, 0.45% hits; AID 463165;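 active = B-score, a plate-corrected calcium signal, over three deviations above library mean, with baseline fluorescence within five deviations of library mean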;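 note: RGS4 expression induced by doxycycline in cells with stable M3 receptor; B-score is computed from the integrated fluorescence ratio over baseline after carbachol; higher B-score means a larger calcium signal and so more RGS4 inhibition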
Target sequence (P49798 whole entry, looked up): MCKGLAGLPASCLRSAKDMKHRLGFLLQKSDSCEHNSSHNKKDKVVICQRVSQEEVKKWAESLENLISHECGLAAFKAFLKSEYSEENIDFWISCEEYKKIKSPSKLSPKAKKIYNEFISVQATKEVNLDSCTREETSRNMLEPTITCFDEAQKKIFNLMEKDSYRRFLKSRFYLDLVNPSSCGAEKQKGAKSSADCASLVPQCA
RGS4 pot – RGS4 potentiation or activation; HEK293 M3R/inducible RGS4, carbachol calcium flux Fluo4; active compounds read low; B-score at 10 µM; 310,000 compounds, 0.92% hits;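 active = B-score of the integrated calcium signal more than 4 SD below the library mean, with starting fluorescence not abnormally high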;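 note: negative B-score means reduced calcium response which marks RGS4 activation or potentiation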
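Assay system: HEK293 FlpIn-TREx cells, stable M3R, doxycycline-inducible RGS4 / Probe or stimulus: carbachol, ECmax concentration / Times: overnight RGS4 induction, 30 min dye load 37 °C, 20 min compound RT / Signal: kinetic calcium fluorescence imaging with Fluo4-AM dye, 2 µM / Measure: Agonist-evoked peak-minus-minimum fluorescence over baseline, integrated ratio, B score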
MrgX1 agonist – human MrgX1 receptor agonism, primary screen. 310,000 compounds, 0.44% hits. AID 588627. MrgX1-HEK293 cells, Fluo-4 calcium fluorescence, agonist mode; active compounds read high. B-score at 10 µM;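 active = calcium response B-score plate-corrected fluorescence ratio at least 3 library SD, with starting fluorescence B-score inside 5 SD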
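System – MrgX1-expressing HEK293 cells · Incubation – cells plated overnight, dye loaded 0.5 h 37 °C, 0.5 h room temperature · Technique – kinetic Fluo-4 NW fluorescence of intracellular calcium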
MrgX1 PAM – human MrgX1 positive allosteric modulation, primary screen. MrgX1-HEK293, Fluo-4 calcium flux, FDSS; active compounds read high. B-score at 10 µM. 310,000 compounds, 0.63% hits. AID 588675;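 active = plate-corrected calcium response at least 3 library SD above typical, normal starting fluorescence, not activating the receptor alone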;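 note: compound read alongside a low EC10 to EC30 dose of BAM8-22 agonist; peak minus trough fluorescence over baseline measured at the second addition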
RGS4 act valid – confirmation of RGS4 activators | shares compounds with RGS4 pot | HEK293 M3R/RGS4 inducible, carbachol calcium flux Fluo4 | inhibition, % at 10 µM | 1,100 compounds, 89% hits | AID 602282;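 active = inhibition above 3 SD of the buffer control wells, cut at about 41% in these data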;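 note: signal is the integrated peak-minus-minimum Fluo4 fluorescence over baseline ratio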
M3R Ca counter – activity in cells without induced RGS4 expression | inhibition, % at 10 µM | shares compounds with RGS4 pot | HEK293 M3R non-induced RGS4, Fluo4 calcium flux; after carbachol challenge at its EC90 | 1,100 compounds, 82% hits;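 active = inhibition exceeding 3 SD of buffer-only control wells, cut at about 26% in these data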;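 note: percent drop in integrated peak-minus-baseline over baseline Fluo4 ratio after carbachol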
MrgX1 ag confirm – reconfirmed activator of human MrgX1 receptor signaling | shares compounds with MrgX1 agonist | MrgX1-HEK293, Fluo-4 calcium fluorescence, FDSS | activation, % at 10 µM | 600 compounds, 78% hits | AID 602412;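 active = calcium signal rise, corrected for plate position, at least 3 library SD high, with starting brightness within 5 such deviations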; note: reference of the scale not given here
MrgX1 allo conf – human MrgX1 positive allosteric modulation, re-confirmation; 1,200 compounds, 13% hits; activation (ratio percentage), % at 10 µM; MrgX1-HEK293, Fluo-4 calcium fluorescence, FDSS; shares compounds with MrgX1 PAM; AID 602413;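 active = ratio at least 3 SD above the weak peptide control, stable starting fluorescence, no direct agonism earlier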;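 note: compound followed by low BAM8-22 agonist challenge near EC20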
MrgX1 antag conf – human MrgX1 receptor antagonism, re-confirmation screen | AID 602420 | 2,300 compounds, 19% hits | shares compounds with MrgX1 antagonist | remaining BAM8-22 calcium response % of control (active compounds read low), % at 10 µM | MrgX1-HEK293, BAM8-22 calcium flux, Fluo-4; active compounds read low;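 active = remaining agonist calcium response no higher than 100% minus 3 SD of agonist-only control wells, with starting fluorescence near control levels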;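 note: agonist BAM8-22 given at a near maximal EC90 to ECmax level; peak minus minimum fluorescence divided by baseline after agonist addition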
HEK293 Ca flux – MrgX1 antagonist counter-screen hit in parental HEK293 cells; shares compounds with MrgX1 antagonist; Fluo-4 calcium fluorescence, FDSS; fluorescence ratio F(max-min)/F0 at 10 µM; 4,000 compounds, 2% hits; AID 624111;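 active = duplicate-averaged calcium fluorescence ratio at least three times the standard deviation of buffer wells, a nonspecific response in parental cells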
HEK293 Ca counter – MrgX1 allosteric activator counter-screen hit in parental HEK293 cells; shares compounds with MrgX1 antagonist; parental HEK293 calcium flux, Fluo-4 fluorescence ratio; active compounds read high; fluorescence ratio F(max-min)/F0 at 10 µM; 4,000 compounds, 0.4% hits; AID 624114;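 active = calcium fluorescence ratio, averaged over duplicates, at least 3 SD of the buffer-well ratio, meaning a nonspecific response in receptor-free cells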;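 note: untransfected parental HEK293 lacking MrgX1 used as counterscreen for MrgX1 allosteric activators; fluorescence change taken during the second addition on a kinetic imager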
HEK293 Ca cntr2 – MrgX1 activator counter-screen hit in parental HEK293 cells; shares compounds with MrgX1 antagonist; Fluo-4 calcium fluorescence (FDSS); active compounds read high; fluorescence ratio F(max-min)/F0 at 10 µM; 4,000 compounds, 8.7% hits;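 active = calcium fluorescence ratio at least three times the spread of buffer wells, meaning a non-specific response in parental cells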
Large screens that a line does not name were inactive (follow-up assays come after a bar, where shown).

COc1ccc(-c2noc(CN3CCCCC3c3nccn3C)n2)cc1 (stereo unspecified)	RGS4 pot -7.6 | RGS4 act valid 66 | M3R Ca counter 84
COc1cc(OC)cc(C(=O)NC(=S)NNC(=O)[C@H]2C[C@@H]2c2ccccc2)c1	RGS4 pot -11, MrgX1 agonist 109 | RGS4 act valid 84 | M3R Ca counter 77 | MrgX1 ag confirm 580% | HEK293 Ca flux inactive | HEK293 Ca counter inactive | HEK293 Ca cntr2 110
OC(CCN1CCOCC1)(c1ccc(Cl)cc1)C1CCCCC1 (stereo unspecified)	RGS4 pot -9.8, MrgX1 PAM 6.8 | RGS4 act valid 93 | M3R Ca counter 94 | MrgX1 allo conf inactive | HEK293 Ca flux inactive | HEK293 Ca counter inactive | HEK293 Ca cntr2 inactive
CN(Cc1ccccc1)c1nc2c(c(=O)n(C)c(=O)n2C)n1CCCc1ccccc1	RGS4 pot -8.5, MrgX1 PAM 8.9 | RGS4 act valid 75 | M3R Ca counter 84 | MrgX1 allo conf inactive | HEK293 Ca flux inactive | HEK293 Ca counter inactive | HEK293 Ca cntr2 inactive
COc1ccccc1-c1c(C#N)c(N)nc2c1CCc1ccccc1-2	RGS4 pot -7.6, MrgX1 PAM 12 | RGS4 act valid 89 | M3R Ca counter 52 | MrgX1 allo conf inactive | HEK293 Ca flux inactive | HEK293 Ca counter inactive | HEK293 Ca cntr2 inactive
COc1cccc(OC)c1OCCNCC1CSc2ccccc2O1 (stereo unspecified)	RGS4 pot -8.1 | RGS4 act valid inactive | M3R Ca counter inactive
O=C(/C=C/c1ccccc1)NCCS(=O)(=O)N1CCN(c2ccc(F)cc2)CC1	none
CCN(CC)CC#CC(OC)(c1ccccc1)c1ccccc1	RGS4 pot -9.7, MrgX1 PAM 8 | RGS4 act valid 92 | M3R Ca counter 88 | MrgX1 allo conf inactive | HEK293 Ca flux inactive | HEK293 Ca counter inactive | HEK293 Ca cntr2 inactive
O=c1c2cc(Br)ccc2nc2n1CCCCC2	RGS4 pot -8.93 | RGS4 act valid 80.0 | M3R Ca counter 30.3
N=c1n(Cc2ccc(Cl)cc2)c2ccccc2n1CC(O)COc1ccccc1 (stereo unspecified)	none
O=c1c2c(nc3n1CCCCC3)-c1ccccc1CC21CCCCC1	RGS4 pot -16 | RGS4 act valid 90 | M3R Ca counter 79
Cc1nc(Nc2nc(CSc3nc4ccccc4[nH]3)cc(=O)[nH]2)nc2ccccc12	MrgX1 antagonist -5.2, RGS4 pot -13 | RGS4 act valid 62 | M3R Ca counter inactive | MrgX1 antag conf 83% | HEK293 Ca flux inactive | HEK293 Ca counter inactive | HEK293 Ca cntr2 inactive
O=C(N/N=C/c1ccc(O)cc1)c1[nH]c2ccc(Br)cc2c1-c1ccccc1	none
S=c1[nH]nc(COc2ccccc2)n1Cc1ccccc1	none
O=C(CCCN1C(=O)S/C(=C/C=C/c2ccccc2)C1=O)Nc1ccc(C(=O)O)cc1	none
CC(=O)N1CC23C=CC(CC2CC12CCCCCC2)O3 (stereo unspecified)	none
O=C(c1cccs1)N1CCc2c([nH]c3ccccc23)C1c1ccccn1 (stereo unspecified)	none
COC(=O)c1c(NC(=S)NN2CCN(C)CC2)sc2c1CCC(C)C2 (stereo unspecified)	none
C/C(=N\NC(=O)c1ccncc1)c1cc2ccccc2o1	none
COc1cccc(-c2csc(N3CCN(C(=O)Nc4ccc(Cl)cc4)CC3)n2)c1	MrgX1 antagonist -6.1, RGS4 pot -8.4 | RGS4 act valid 87 | M3R Ca counter 56 | MrgX1 antag conf 75% | HEK293 Ca flux inactive | HEK293 Ca counter inactive | HEK293 Ca cntr2 inactive
Cc1ccc(-n2cc(-c3ccccc3)c3c(N4CCN(C)CC4)ncnc32)cc1	none
COc1ccc(C(=O)O)cc1S(=O)(=O)NC(C)C	none
CCOC(=O)c1cnc2c(C)cccc2c1NCc1ccco1	RGS4 pot -12, MrgX1 PAM 7.6 | RGS4 act valid 92 | M3R Ca counter 94 | MrgX1 allo conf inactive | HEK293 Ca flux inactive | HEK293 Ca counter inactive | HEK293 Ca cntr2 inactive
CC(C)c1cc(O)c(-c2ccccc2)c(=O)n1-c1ccc(Cl)cc1	none
CN(C)CC#CCC(O)(c1ccccc1)C1CCCCC1 (stereo unspecified)	none
COC(=O)c1sc(-c2ccc(C(C)(C)C)cc2)cc1NC(=O)CSCC(=O)O	MrgX1 antagonist -5.3, RGS4 pot -7.7 | RGS4 act valid 75 | M3R Ca counter 84 | MrgX1 antag conf inactive | HEK293 Ca flux inactive | HEK293 Ca counter inactive | HEK293 Ca cntr2 inactive
CNS(=O)(=O)c1cccc(C(=O)OCc2cc(=O)oc3c(C)c(O)ccc23)c1	MrgX1 antagonist -9.4, RGS4 pot -8.2 | RGS4 act valid 85 | M3R Ca counter 70 | MrgX1 antag conf 54% | HEK293 Ca flux inactive | HEK293 Ca counter inactive | HEK293 Ca cntr2 inactive

Compound activity: PubChem, Johns Hopkins Ion Channel Center
